Paper PMC3689578 (Integrative biology : quantitative biosciences from nano to …, 2012)
Read-outs that look alike come from different tables or passages of the source.

Columns and labels:
[1] = target: T1, thrombin (Homo sapiens, UniProt P00734); assay: Enzyme cleavage by purified thrombin; format: biochemical
[2] = test system: human atheromas; assay: Ex vivo incubation of human carotid endarterectomy specimens
Outline: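 Fresh carotid endarterectomy specimens from five patients, held on ice, embedded in 0.5% agarose, cut into 2 mm slices. Slices from the same specimen incubated 1 h in 10 μmol L−1 Cy5-labelled cleavable or control probe; two sections also with 110 or 220 μmol L−1 argatroban. Fluorescence measured on cryosections, background-subtracted. Slices homogenised in SDS sample buffer, centrifuged, supernatant run on gel. Paired t-test.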

[3] = target: T2, Active thrombin in serum (Mus musculus, UniProt P19221); assay: biochemical; settings: read-out: inhibition of DPRSFL–ACPP proteolysis by serum
[4] = target: T1, thrombin; assay: Determination of kcat/Km with thrombin; format: biochemical
Outline: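 Thrombin at 50 nmol L−1 with seven substrate concentrations from 1 to 30 μmol L−1, sampled at 5, 15, 30 and 60 min. Reactions stopped with SDS sample buffer and run on tricine gels. Percent cleavage = (lower band − background)/(lower + upper band − 2×background), uncleaved-substrate value subtracted. Percent × starting concentration gives product. Velocity is the slope of the linear product-versus-time segment. Km and kcat come from the Lineweaver–Burke intercept and slope.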

[5] = target: plasmin (Homo sapiens, UniProt P00747); assay: Enzyme cleavage by plasmin; format: biochemical; settings: 5 μmol L^−1 peptide, 50 nmol L^−1 enzyme
[6] = test system: trypsin; assay: Enzyme cleavage by trypsin; format: biochemical; settings: 5 μmol L^−1 peptide, 50 nmol L^−1 enzyme
[7] = test system: chymotrypsin; assay: Enzyme cleavage by chymotrypsin; format: biochemical; settings: 5 μmol L^−1 peptide, 50 nmol L^−1 enzyme
[8] = target: factor Xa (Bos taurus, UniProt P00743); assay: Enzyme cleavage by factor Xa; format: biochemical; settings: 5 μmol L^−1 peptide, 50 nmol L^−1 enzyme
[9] = target: T3, factor VIIa (Homo sapiens, UniProt P08709); assay: Enzyme cleavage by factor VIIa; format: biochemical; settings: 5 μmol L^−1 peptide, 50 nmol L^−1 enzyme
T3 sequence (P08709 213-466 limits assumed): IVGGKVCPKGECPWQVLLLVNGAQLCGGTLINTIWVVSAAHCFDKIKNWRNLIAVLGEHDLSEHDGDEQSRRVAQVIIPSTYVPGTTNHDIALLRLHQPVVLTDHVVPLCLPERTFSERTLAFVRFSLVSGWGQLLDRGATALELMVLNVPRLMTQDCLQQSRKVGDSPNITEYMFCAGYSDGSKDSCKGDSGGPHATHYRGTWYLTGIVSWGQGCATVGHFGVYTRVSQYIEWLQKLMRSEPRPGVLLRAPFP
T3 sequence (P08709 61-212 limits assumed): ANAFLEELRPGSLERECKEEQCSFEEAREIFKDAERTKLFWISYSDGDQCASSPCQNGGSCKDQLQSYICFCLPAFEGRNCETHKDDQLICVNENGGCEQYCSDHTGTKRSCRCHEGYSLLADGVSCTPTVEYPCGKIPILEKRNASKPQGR

[10] = target: factor XIa (Homo sapiens, UniProt P03951); assay: Enzyme cleavage by factor XIa; format: biochemical; settings: 5 μmol L^−1 peptide, 50 nmol L^−1 enzyme
[11] = target: T4, factor XIIa (Homo sapiens, UniProt P00748); assay: Enzyme cleavage by factor XIIa; format: biochemical; settings: 5 μmol L^−1 peptide, 50 nmol L^−1 enzyme
T4 sequence (P00748 373-615 limits assumed): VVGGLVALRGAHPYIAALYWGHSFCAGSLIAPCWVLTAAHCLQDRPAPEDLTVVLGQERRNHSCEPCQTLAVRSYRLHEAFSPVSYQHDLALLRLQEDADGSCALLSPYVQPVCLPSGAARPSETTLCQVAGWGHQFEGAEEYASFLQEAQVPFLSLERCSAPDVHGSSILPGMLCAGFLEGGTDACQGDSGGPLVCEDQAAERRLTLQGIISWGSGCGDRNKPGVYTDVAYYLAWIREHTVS

[12] = target: T5, cathepsin G (Homo sapiens, UniProt P08311); assay: Enzyme cleavage by cathepsin G; format: biochemical; settings: 5 μmol L^−1 peptide, 50 nmol L^−1 enzyme
T5 sequence (P08311 21-255): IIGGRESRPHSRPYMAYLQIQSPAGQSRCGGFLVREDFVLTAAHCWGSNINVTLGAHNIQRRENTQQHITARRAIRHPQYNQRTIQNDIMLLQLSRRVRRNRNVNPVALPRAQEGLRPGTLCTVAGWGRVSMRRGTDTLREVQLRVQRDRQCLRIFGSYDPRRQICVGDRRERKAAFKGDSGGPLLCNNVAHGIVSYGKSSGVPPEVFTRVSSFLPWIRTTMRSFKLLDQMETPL

[13] = target: T6, neutrophil elastase (Homo sapiens, UniProt P08246); assay: Enzyme cleavage by neutrophil elastase; format: biochemical; settings: 5 μmol L^−1 peptide, 50 nmol L^−1 enzyme
T6 sequence (P08246 30-267): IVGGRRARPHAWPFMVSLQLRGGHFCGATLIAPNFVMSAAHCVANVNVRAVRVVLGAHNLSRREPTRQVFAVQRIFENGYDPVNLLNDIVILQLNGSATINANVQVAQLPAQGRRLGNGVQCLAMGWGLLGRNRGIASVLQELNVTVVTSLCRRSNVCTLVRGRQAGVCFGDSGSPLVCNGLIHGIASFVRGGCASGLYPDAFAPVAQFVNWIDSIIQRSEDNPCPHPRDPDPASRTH

[14] = target: activated protein C (APC) (Homo sapiens, UniProt P04070); assay: Enzyme cleavage by activated protein C; format: biochemical; settings: 5 μmol L^−1 peptide, 50 nmol L^−1 enzyme
[15] = test system: clots at the end of the amputated tail tips; assay: In vivo clot imaging after tail amputation; set-up: species or system wildtype FVB mice; settings: 10 nanomoles iv, 24 hours, p = 0.045
Outline: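 Wildtype FVB mouse tails clipped 2.5 mm from the tip. 20 min later, 10 nanomoles cleavable or control probe given i.v. At 24 h, under ketamine/midazolam (80, 5 mg kg−1), tail-tip clots imaged by fluorescence dissecting microscope (ex 620/60, em 700/75). Intensity quantified from images.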

[16] = set-up: species or system mice; settings: mouse, in vivo, iv
[17] = test system: atherosclerotic plaques; assay: Aorta and plaque fluorescence sorted by histologic group; format: in vivo, mice
[18] = test system: atherosclerotic plaques; assay: Distribution of fluorescence within sectioned plaques; format: in vivo, LDLR−/− mice; settings: 15 plaques, n = 5 mice, p = 0.023 paired t-test
[19] = test system: atherosclerotic plaques; assay: Imaging of carotid plaques after co-injection of two probes; format: in vivo, LDLR−/− mice; settings: rhodamine-labelled DPRSFL–ACPP, two animals
Outline: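 LDLR−/− mice (C57BL/6 background) fed 0.5% cholesterol diet for 1–2 years, given rhodamine-labelled test probe plus Cy5-labelled MMP-cleavable probe intravenously. At 6 h, under anaesthesia, the carotid was exposed and imaged by fluorescence dissecting microscope. Carotid bifurcation and aortic arch imaged postmortem (rhodamine ex 560/25, em 607/36; Cy5 ex 620/60, em 700/75). Tissue then frozen for histology.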

[20] = target: T2, Active thrombin in serum
[21] = target: T1, thrombin; settings: thrombin activity on native receptor; cited from earlier work
[22] = 50 nmol L^−1 thrombin, 1 to 30 μmol L^−1 peptide, 5-60 min, gel read-out

factor XIa, sequence (P03951 388-625 limits assumed): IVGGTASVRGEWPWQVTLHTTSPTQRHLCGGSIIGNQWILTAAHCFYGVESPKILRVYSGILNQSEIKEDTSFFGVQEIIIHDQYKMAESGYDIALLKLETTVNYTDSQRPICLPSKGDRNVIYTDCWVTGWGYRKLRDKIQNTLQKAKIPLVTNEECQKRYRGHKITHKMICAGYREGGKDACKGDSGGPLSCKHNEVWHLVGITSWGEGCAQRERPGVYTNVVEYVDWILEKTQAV
factor XIa, sequence (P03951 19-387 limits assumed): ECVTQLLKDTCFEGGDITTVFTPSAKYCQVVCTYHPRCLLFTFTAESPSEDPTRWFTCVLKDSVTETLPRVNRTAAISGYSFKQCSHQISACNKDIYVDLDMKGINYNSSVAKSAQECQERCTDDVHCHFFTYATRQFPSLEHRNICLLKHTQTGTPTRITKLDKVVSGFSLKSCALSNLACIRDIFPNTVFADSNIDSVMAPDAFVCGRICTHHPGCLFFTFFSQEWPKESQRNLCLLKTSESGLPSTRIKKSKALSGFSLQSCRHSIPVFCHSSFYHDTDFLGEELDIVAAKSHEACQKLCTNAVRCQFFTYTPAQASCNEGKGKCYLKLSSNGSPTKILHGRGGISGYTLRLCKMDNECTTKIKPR
factor Xa, sequence (P00743 234-492 limits assumed): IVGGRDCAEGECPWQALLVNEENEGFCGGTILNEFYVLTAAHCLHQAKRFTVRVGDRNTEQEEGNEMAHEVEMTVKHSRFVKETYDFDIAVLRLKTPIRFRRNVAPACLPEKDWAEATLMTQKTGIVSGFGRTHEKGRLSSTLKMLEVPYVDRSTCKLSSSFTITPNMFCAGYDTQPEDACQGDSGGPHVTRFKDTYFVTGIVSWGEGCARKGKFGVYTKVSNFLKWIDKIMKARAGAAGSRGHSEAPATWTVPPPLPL
factor Xa, sequence (P00743 41-180 limits assumed): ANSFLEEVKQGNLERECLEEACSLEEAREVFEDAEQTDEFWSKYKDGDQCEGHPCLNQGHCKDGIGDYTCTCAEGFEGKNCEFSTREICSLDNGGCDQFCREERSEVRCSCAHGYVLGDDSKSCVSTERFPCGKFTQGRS
activated protein C (APC), sequence (P04070 212-461 limits assumed): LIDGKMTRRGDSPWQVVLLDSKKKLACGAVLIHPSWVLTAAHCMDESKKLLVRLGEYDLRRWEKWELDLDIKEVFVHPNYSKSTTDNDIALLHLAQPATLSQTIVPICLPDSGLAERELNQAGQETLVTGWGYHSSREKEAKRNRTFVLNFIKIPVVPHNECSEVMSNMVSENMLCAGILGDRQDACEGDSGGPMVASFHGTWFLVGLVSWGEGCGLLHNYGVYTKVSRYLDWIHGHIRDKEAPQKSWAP
activated protein C (APC), sequence (P04070 43-197 limits assumed): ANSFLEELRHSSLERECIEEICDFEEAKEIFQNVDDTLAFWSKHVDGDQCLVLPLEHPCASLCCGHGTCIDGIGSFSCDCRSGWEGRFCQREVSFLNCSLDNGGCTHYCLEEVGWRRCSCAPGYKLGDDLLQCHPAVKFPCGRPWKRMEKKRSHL
plasmin, sequence (P00747 581-810 limits assumed, species assumed): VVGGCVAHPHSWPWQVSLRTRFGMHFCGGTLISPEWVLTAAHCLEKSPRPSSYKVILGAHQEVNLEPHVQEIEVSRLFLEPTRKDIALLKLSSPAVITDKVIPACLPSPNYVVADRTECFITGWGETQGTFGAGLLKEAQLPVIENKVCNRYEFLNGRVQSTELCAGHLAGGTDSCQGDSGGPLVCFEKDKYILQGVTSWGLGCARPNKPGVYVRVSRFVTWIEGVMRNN
plasmin, sequence (P00747 97-580 limits assumed, species assumed): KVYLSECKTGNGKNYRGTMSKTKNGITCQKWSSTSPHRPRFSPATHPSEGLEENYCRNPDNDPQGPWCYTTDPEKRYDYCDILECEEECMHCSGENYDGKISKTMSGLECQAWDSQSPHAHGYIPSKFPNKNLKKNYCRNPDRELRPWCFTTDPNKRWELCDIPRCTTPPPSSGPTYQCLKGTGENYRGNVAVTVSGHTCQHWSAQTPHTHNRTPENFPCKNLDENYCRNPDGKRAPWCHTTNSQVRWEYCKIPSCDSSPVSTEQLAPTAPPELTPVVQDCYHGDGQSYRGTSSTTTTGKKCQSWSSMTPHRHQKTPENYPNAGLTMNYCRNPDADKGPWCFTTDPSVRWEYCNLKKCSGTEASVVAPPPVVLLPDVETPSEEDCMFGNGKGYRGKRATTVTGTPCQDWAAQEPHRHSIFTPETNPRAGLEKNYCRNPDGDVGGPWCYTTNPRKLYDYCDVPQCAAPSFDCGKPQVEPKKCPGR

## CC1CNc2c(cccc2S(=O)(=O)N[C@@H](CCCNC(=N)N)C(=O)N2CC[C@@H](C)C[C@@H]2C(=O)O)C1 (some centres unmarked) [argatroban, reference compound]
[1]; read-out: inhibition of DPRSFL–ACPP cleavage by thrombin
  inhibition at 4 µg/mL: > 90%
[2]; 110 or 220 μmol L^−1 argatroban, two atheroma specimens
  reduction in fluorescence intensity relative to DPRSFL–ACPP alone: 76.6 ± 13.4%
[3]
  inhibition at 4 µg/mL: > 90%

## Suc-e8-O-DPRSFL-r9-c(Cy5 or rhodamine)-CONH2 [DPRSFL–ACPP]
[4]; [22]
  Km: 15 µM
  kcat: 0.3 s⁻¹
[4]; from kcat and Km
  kcat/Km: 21000 M⁻¹ s⁻¹
[1]; 5 μmol L^−1 peptide, 50 nM thrombin, 20 min, 37 °C, triplicate
  cleavage by purified thrombin: efficiently cleaved
[5]
  cleavage by plasmin: able to cleave
[6]
  cleavage by trypsin: able to cleave
[7]
  cleavage by chymotrypsin: able to cleave
[8]
  cleavage by factor Xa: able to cleave
[9]
  cleavage by factor VIIa: no cleavage
[10]
  cleavage by factor XIa: no cleavage
[11]
  cleavage by factor XIIa: no cleavage
[12]
  cleavage by cathepsin G: no cleavage
[13]
  cleavage by neutrophil elastase: no cleavage
[14]
  cleavage by APC: no cleavage
[15]
  fold increase in clot fluorescence intensity compared to mPEG–ACPP: 2.4 fold
[16]
  whole blood half-life: 17 ± 5 min
[17]; n = 3, p = 0.007 vs Group 1
  fluorescence intensity of individual plaques, Group 2: 43.7 ± 7.5
[17]; n = 4, p = 0.02 vs Group 1
  whole aorta fluorescence per pixel, Group 2 (more advanced plaques): 24.4 ± 3.6
[17]; n = 11
  fluorescence intensity of individual plaques, Group 1: 17.0 ± 9.3
[17]; n=12
  whole aorta fluorescence per pixel, Group 1 (less advanced plaques): 7.8 ± 3.0
[18]
  uptake in hypocellular (DAPI poor) region versus cellular rich exterior: statistically greater
[2]; freshly resected human atheromas bathed in probe
  greater cleavage product retained compared to control ACPP: 63%
[2]; slices homogenized in SDS sample buffer after incubation
  cleavage by human atheromas (gel electrophoresis of homogenates): cleaved
[19]
  uptake relative to co-injected Cy5–PLGLAG–ACPP within the same plaques: much higher
[20]
  cleavage by serum: rapidly cleaved

B1: native PAR-1 receptor: native proteinase activated receptor 1, thrombin substrate (protein, UniProt P25116 42-425, looked up)
Proteinase-activated receptor …: SFLLRNPNDKYEPFWEDEEKNESGLTEYRLVSINKSSPLQKQLPAFISEDASGYLTSSWLTLFVPSVYTGVFVVSLPLNIMAIVVFILKMKVKKPAVVYMLHLATADVLFVSVLPFKISYYFSGSDWQFGSELCRFVTAAFYCNMYASILLMTVISIDRFLAVVYPMQSLSWRTLGRASFTCLAIWALAIAGVVPLLLKEQTIQVPGLNITTCHDVLNETLLEGYYAYYFSAFSAVFFFVPLIISTVCYVSIIRCLSSSAVANRSKKSRALFLSAAVFCIFIICFGPTNVLLIAHYSFLSHTSTTEAAYFAYLLCVCVSSISCCIDPLIYYYASSECQRYVYSILCCKESSDPSSYNSSGQLMASKMDTCSSNLNNSIYKKLLT
[21]
  kcat/Km: 7.6e+06 M⁻¹ s⁻¹
